Converted amounts (≈) assume the structure as drawn.
What was measured:
[1] = system: Pichia kudriavzevii; experiment: Antifungal activity against Candida krusei ATCC 6258 after 24 hrs by microdilution method; format: functional; details: ATCC 6258, 24 h
How it was run: (§1)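 Yeasts held on Sabouraud dextrose agar. MIC by NCCLS M27-A broth microdilution in RPMI 1640 with L-glutamine, buffered with 0.165 M MOPS to pH 7.0. Compounds in DMSO (≤2% final), twofold dilutions 500–0.48. Final inoculum 5 × 10³ ± 0.2 cfu mL⁻¹. Incubated at 35 °C; absorbance at 540 nm read at 24 and 48 h. MIC is 80% growth inhibition versus control; run twice in duplicate.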

[2] = system: Trichosporon beigelii; experiment: Antifungal activity against Trichosporon beigelii 1188 after 24 hrs by microdilution method; format: functional; details: Trichosporon beigelii, 1188, 24 h; how it was run: as §1
[3] = system: Candida albicans; experiment: Antifungal activity against Candida albicans ATCC 90028 after 48 hrs by microdilution method; format: functional; details: ATCC 90028, 48 h; how it was run: as §1
[4] = system: Pichia kudriavzevii; experiment: Antifungal activity against Candida krusei E28 after 48 hrs by microdilution method; format: functional; details: E28, 48 h; how it was run: as §1
[5] = system: Trichosporon beigelii; experiment: Antifungal activity against Trichosporon beigelii 1188 after 48 hrs by microdilution method; format: functional; details: Trichosporon beigelii, 1188, 48 h; how it was run: as §1
[6] = system: Candida tropicalis; experiment: Antifungal activity against Candida tropicalis 156 after 48 hrs by microdilution method; format: functional; details: Candida tropicalis, 156, 48 h; how it was run: as §1
[7] = system: Candida tropicalis; experiment: Antifungal activity against Candida tropicalis 156 after 24 hrs by microdilution method; format: functional; details: Candida tropicalis, 156, 24 h; how it was run: as §1
[8] = system: Lichtheimia corymbifera; experiment: Antifungal activity against Absidia corymbifera 272 after 48 hrs by microdilution method; format: functional; details: Lichtheimia corymbifera, 272, 48 h
How it was run: (§2)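 Filamentous strains held on Sabouraud dextrose agar. NCCLS M27-A broth microdilution in RPMI 1640 with L-glutamine and 0.165 M MOPS, pH 7.0. DMSO diluent ≤2% final; twofold dilutions 500–0.48. Inoculum 5 × 10³ ± 0.2 cfu mL⁻¹ final.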

[9] = system: HL-60; experiment: Cytostatic activity against human HL60 cells after 72 hrs by XTT assay; format: functional, cell-based; details: hl-60
How it was run: (§3)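 Leukemia cells (L1210 ATCC CCL 219, CCRF-CEM ATCC CCL 119, HL-60 ATCC CCL 240) grown in 24-well plates in RPMI 1640 with fetal calf serum. Growth assessed 72 h after drug addition. Viability measured by XTT spectrophotometric assay; potency given as IC50.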

[10] = system: Pichia kudriavzevii; experiment: Antifungal activity against Candida krusei E28 after 24 hrs by microdilution method; format: functional; details: E28, 24 h; how it was run: as §1
[11] = system: HeLa S3; experiment: Cytostatic activity against human HeLaS3 cells after 48 hrs by XTT assay
[12] = system: Candida albicans; experiment: Antifungal activity against Candida albicans ATCC 90028 after 24 hrs by microdilution method; format: functional; details: ATCC 90028, 24 h; how it was run: as §1
[13] = system: Trichophyton mentagrophytes; experiment: Antifungal activity against Trichophyton mentagrophytes 445 after 72 hrs by microdilution method; format: functional; details: Trichophyton mentagrophytes, 445, 72 h
How it was run: (§4)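 Dermatophyte held on Sabouraud dextrose agar. M27-A microdilution in MOPS-buffered (0.165 M, pH 7.0) RPMI 1640 with L-glutamine. DMSO ≤2% final; twofold dilutions 500–0.48. Inoculum 5 × 10³ ± 0.2 cfu mL⁻¹ final. Incubated at 35 °C; MIC read visually at 72 and 120 h as 80% inhibition of control growth; determined twice in duplicate.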

[14] = system: Nakaseomyces glabratus; experiment: Antifungal activity against Candida glabrata 20/I after 48 hrs by microdilution method; format: functional; how it was run: as §1
[15] = system: L1210; experiment: Cytostatic activity against mouse L1210 cells after 72 hrs by XTT assay; format: functional, cell-based; how it was run: as §3
[16] = system: Candida albicans; experiment: Antifungal activity against Candida albicans ATCC 44859 after 48 hrs by microdilution method; format: functional; details: ATCC 44859, 48 h; how it was run: as §1
[17] = system: Aspergillus fumigatus; experiment: Antifungal activity against Aspergillus fumigatus 231 after 48 hrs by microdilution method; format: functional; details: Aspergillus fumigatus, 231, 48 h; how it was run: as §2
[18] = system: CCRF-CEM; experiment: Cytostatic activity against human CCRF-CEM cells after 72 hrs by XTT assay; format: functional, cell-based; how it was run: as §3
[19] = system: Clavispora lusitaniae; experiment: Antifungal activity against Candida lusitaniae 2446/I after 48 hrs by microdilution method; format: functional; how it was run: as §1
[20] = system: Clavispora lusitaniae; experiment: Antifungal activity against Candida lusitaniae 2446/I after 24 hrs by microdilution method; format: functional; how it was run: as §1
[21] = system: Aspergillus fumigatus; experiment: Antifungal activity against Aspergillus fumigatus 231 after 24 hrs by microdilution method; format: functional; details: Aspergillus fumigatus, 231, 24 h; how it was run: as §2
[22] = system: Candida parapsilosis; experiment: Antifungal activity against Candida parapsilosis ATCC 22019 after 48 hrs by microdilution method; format: functional; details: Lodderomyces parapsilosis, ATCC 22019, 48 h; how it was run: as §1
[23] = system: Pichia kudriavzevii; experiment: Antifungal activity against Candida krusei ATCC 6258 after 48 hrs by microdilution method; format: functional; details: ATCC 6258, 48 h; how it was run: as §1
[24] = system: Nakaseomyces glabratus; experiment: Antifungal activity against Candida glabrata 20/I after 24 hrs by microdilution method; format: functional; how it was run: as §1
[25] = system: Trichophyton mentagrophytes; experiment: Antifungal activity against Trichophyton mentagrophytes 445 after 120 hrs by microdilution method; format: functional; details: Trichophyton mentagrophytes, 445, 120 h; how it was run: as §4
[26] = system: Candida albicans; experiment: Antifungal activity against Candida albicans ATCC 44859 after 24 hrs by microdilution method; format: functional; details: ATCC 44859, 24 h; how it was run: as §1
[27] = system: Lichtheimia corymbifera; experiment: Antifungal activity against Absidia corymbifera 272 after 24 hrs by microdilution method; format: functional; details: Lichtheimia corymbifera, 272, 24 h; how it was run: as §2
[28] = system: Candida parapsilosis; experiment: Antifungal activity against Candida parapsilosis ATCC 22019 after 24 hrs by microdilution method; format: functional; details: Lodderomyces parapsilosis, ATCC 22019, 24 h; how it was run: as §1
[29] = Homo sapiens, HeLa S3, 48 h, read-out: IC50
[30] = Homo sapiens, CCRF-CEM, 72 h, read-out: IC50

Row | MIC80 [1] [µM] | MIC80 [2] [µM] | MIC80 [3] [µM] | MIC80 [4] [µM] | MIC80 [5] [µM] | MIC80 [6] [µM] | MIC80 [7] [µM] | MIC80 [8] [µM] | IC50 [9] | MIC80 [10] [µM] | MIC80 [12] [µM] | MIC80 [13] [µM] | MIC80 [14] [µM] | MIC80 [16] [µM] | MIC80 [17] [µM] | MIC80 [19] [µM] | MIC80 [20] [µM] | MIC80 [21] [µM] | MIC80 [22] [µM] | MIC80 [23] [µM] | SMILES | other results
1 | > 500 | > 500 | > 500 | > 500 | > 500 | > 500 | > 500 | > 500 | Not Active | > 500 | > 500 | 31.2 (≈ 8.28 µg/mL) | > 500 | > 500 | > 500 | > 500 | > 500 | > 500 | > 500 | > 500 | C/C=C1/C=C(c2ccc(Br)cc2)C(=O)O1 | IC50 ([11]; hela s3): Not Active; IC50 ([15]; l1210): Not Active; IC50 ([18]; ccrf-cem): Not Active; MIC80 [24]: > 500 µM; MIC80 [25]: 31.2 µM (≈ 8.28 µg/mL); MIC80 [26]: 250 µM (≈ 66.3 µg/mL); MIC80 [27]: > 500 µM; MIC80 [28]: > 500 µM
2 | 15.6 (≈ 4.39 µg/mL) | 31.2 (≈ 8.78 µg/mL) | 15.6 (≈ 4.39 µg/mL) | 62.5 (≈ 17.6 µg/mL) | 62.5 (≈ 17.6 µg/mL) | 31.2 (≈ 8.78 µg/mL) | 15.6 (≈ 4.39 µg/mL) | 15.6 (≈ 4.39 µg/mL) | Not Active | 31.2 (≈ 8.78 µg/mL) | 7.81 (≈ 2.2 µg/mL) | 7.81 (≈ 2.2 µg/mL) | 62.5 (≈ 17.6 µg/mL) | 7.81 (≈ 2.2 µg/mL) | 15.6 (≈ 4.39 µg/mL) | 15.6 (≈ 4.39 µg/mL) | 7.81 (≈ 2.2 µg/mL) | 7.81 (≈ 2.2 µg/mL) | 62.5 (≈ 17.6 µg/mL) | 31.2 (≈ 8.78 µg/mL) | O=C1O/C(=C\CO)C=C1c1ccc(Br)cc1 | IC50 [11, 29]: 3.06 µM; IC50 ([15]; Mus musculus, L1210, 72 h, read-out: IC50): 7.71 µM; IC50 [18, 30]: 2.07 µM; MIC80 [24]: 15.6 µM (≈ 4.39 µg/mL); MIC80 [25]: 7.81 µM (≈ 2.2 µg/mL); MIC80 [26]: 1.95 µM (≈ 0.548 µg/mL); MIC80 [27]: 15.6 µM (≈ 4.39 µg/mL); MIC80 [28]: 31.2 µM (≈ 8.78 µg/mL)
3 | 250 (≈ 74.3 µg/mL) | 125 (≈ 37.1 µg/mL) | 125 (≈ 37.1 µg/mL) | 250 (≈ 74.3 µg/mL) | 250 (≈ 74.3 µg/mL) | 250 (≈ 74.3 µg/mL) | 250 (≈ 74.3 µg/mL) | 125 (≈ 37.1 µg/mL) | Not Active | 250 (≈ 74.3 µg/mL) | 125 (≈ 37.1 µg/mL) | 15.6 (≈ 4.64 µg/mL) | 62.5 (≈ 18.6 µg/mL) | 62.5 (≈ 18.6 µg/mL) | 125 (≈ 37.1 µg/mL) | 250 (≈ 74.3 µg/mL) | 125 (≈ 37.1 µg/mL) | 62.5 (≈ 18.6 µg/mL) | 250 (≈ 74.3 µg/mL) | 250 (≈ 74.3 µg/mL) | CCOCC1C=C(c2ccc(Br)cc2)C(=O)O1 (centres undefined) | IC50 [11, 29]: 1.94 µM; IC50 ([15]; l1210): Not Active; IC50 [18, 30]: 9.82 µM; MIC80 [24]: 62.5 µM (≈ 18.6 µg/mL); MIC80 [25]: 15.6 µM (≈ 4.64 µg/mL); MIC80 [26]: 31.2 µM (≈ 9.29 µg/mL); MIC80 [27]: 125 µM (≈ 37.1 µg/mL); MIC80 [28]: 125 µM (≈ 37.1 µg/mL)
